# Laboratory results from ChEMBL document CHEMBL3813647, “Discovery of an Orally Active and Liver-Targeted Prodrug of 5-Fluoro-2'-Deoxyuridine for the Treatment of Hepatocellular Carcinoma” (J Med Chem, 2016).
# Key:
# [1] = Half life in rat plasma by HPLC analysis; type: ADME, cell-free
# In short: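 Rat plasma, 37 °C. Compound added from a 2.5 mM stock, sampled at 0–24 h, quenched with MeOH. Analyzed by HPLC-UV at 267 nm (C8 column, MeOH:H2O 68:32). Triplicate samples.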
# [2] = tested on: Liver; experiment: Drug metabolism in phenobarbital/beta-napthoflavone treated Sprague-Dawley rat liver S9 fraction assessed as prodrug activation at 50 uM preincubated for 5 mins followed by NADPH addition measured up to 60 mins by HPLC-MS/MS analysis; type: ADME, subcellular; conditions: s9, 1 h
# In short: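 S9 prepared from livers of Sprague-Dawley rats dosed i.g. with phenobarbital/β-naphthoflavone for 3 days. Incubation: 100 mM KH2PO4 pH 7.4, 5 mg/mL S9, compound at 50 μM, 5 min preincubation at 37 °C, then 2 mM NADPH. Samples at 0–60 min, MeOH extraction, FdUMP (m/z 325→129) measured by HPLC-MS/MS. Triplicate.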
# [3] = Cytotoxicity against human SMMC7721 cells assessed as reduction in cell viability after 72 hrs by MTT assay; type: functional, cell-based; conditions: SMMC-7721, 72 h
# In short: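 Cells in RPMI-1640 with 10% FBS, seeded at 4 × 10³ per well and attached for 24 h. Compound (DMSO ≤0.5% final) added for 72 h at 37 °C, 5% CO2. Viability read by MTT. IC50 set against 0.5% DMSO-treated cells taken as 100% viable. Mean of two independent experiments, each run in triplicate.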
# [4] = tested on: Liver; experiment: Drug uptake in Sprague-Dawley rat liver S9 fraction treated with (S)-Isopropyl 2-(((R)-(((2R,3S,5R)-5-(5-fluoro-2,4-dioxo 3,4-dihydropyrimidin-1(2H)-yl)-3-hydroxytetrahydrofuran-2-yl)methoxy)((2-methylbenzyl)oxy)phosphoryl)amino)propanoate at 20 ug/mL preincubated for 5 mins followed by NADPH addition measured at 20 mins by HPLC-MS/MS analysis; type: ADME, subcellular; conditions: s9, 20 min
# In short: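 Rat liver S9 (10 mg/mL) incubated with compound at 20 μg/mL. Parent, intermediate A and FdUMP followed over time by HPLC-MS/MS. Negative control run without NADPH.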
Compound,half-life [1] [h],Drug metabolism [2] [nmol/min/mg],IC50 [3] [µM],Drug uptake [4]
O=c1[nH]c(=O)n([C@H]2C[C@H](O)[C@@H](COP(=O)(NCc3ccccc3)OCc3cccc(F)c3)O2)cc1F (some centres undefined),> 24,12.5,241,
O=c1[nH]c(=O)n([C@H]2C[C@H](O)[C@@H](COP(=O)(NCc3ccccc3)OCc3cccc(Br)c3)O2)cc1F (some centres undefined),> 24,32.8,225,
COc1ccccc1COP(=O)(NCc1ccccc1)OC[C@H]1O[C@@H](n2cc(F)c(=O)[nH]c2=O)C[C@@H]1O (some centres undefined),3.4,238.9,6.8,
Cc1ccc(COP(=O)(NCc2ccccc2)OC[C@H]2O[C@@H](n3cc(F)c(=O)[nH]c3=O)C[C@@H]2O)cc1 (some centres undefined),> 24,53.5,31.7,
O=c1[nH]c(=O)n([C@H]2C[C@H](O)[C@@H](COP(=O)(NCc3ccccc3)OCc3ccc(Br)cc3)O2)cc1F (some centres undefined),> 24,39.1,107,
O=c1[nH]c(=O)n([C@H]2C[C@H](O)[C@@H](COP(=O)(NCc3ccccc3)OCc3ccccc3F)O2)cc1F (some centres undefined),> 24,34.7,155,
O=c1[nH]c(=O)n([C@H]2C[C@H](O)[C@@H](COP(=O)(NCc3ccccc3)OCc3ccc(Cl)cc3)O2)cc1F (some centres undefined),> 24,25.6,133,
Cc1cccc(COP(=O)(NCc2ccccc2)OC[C@H]2O[C@@H](n3cc(F)c(=O)[nH]c3=O)C[C@@H]2O)c1 (some centres undefined),> 24,49.4,139,
O=c1[nH]c(=O)n([C@H]2C[C@H](O)[C@@H](COP(=O)(NCc3ccccc3)OCc3cccc(Cl)c3)O2)cc1F (some centres undefined),> 24,22.6,206,
O=c1[nH]c(=O)n([C@H]2C[C@H](O)[C@@H](COP(=O)(NCc3ccccc3)OCc3ccccc3Cl)O2)cc1F (some centres undefined),> 24,29.2,132,
Cc1ccccc1CO[P@](=O)(N[C@@H](C)C(=O)O)OC[C@H]1O[C@@H](n2cc(F)c(=O)[nH]c2=O)C[C@@H]1O,,,,metabolite_detected
COc1cccc(COP(=O)(NCc2ccccc2)OC[C@H]2O[C@@H](n3cc(F)c(=O)[nH]c3=O)C[C@@H]2O)c1 (some centres undefined),> 24,118.7,386,
